# Reference: ChEMBL document CHEMBL1125330, “N-substituted pyrazino[2,3-c][1,2,6]thiadiazine 2,2-dioxides. A new class of diuretics” (J Med Chem, 1992)
# How the values were obtained:
# Rattus norvegicus [1] = assay: Mean Chlorine excretion in rats when compound administered at 0 mg/kg po and vehicle dosed at 0 umol/kg; type: ADME, organism-based; parameters: dose 0 mg/kg, route oral; conditions: in vivo
# Rattus norvegicus [2] = assay: Mean Chlorine excretion in rats when compound administered at 5 mg/kg po and vehicle dosed at 16.79 umol/kg; type: ADME, organism-based; parameters: dose 5 mg/kg, route oral; conditions: in vivo
# Method in brief: (§1)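 Male Sprague-Dawley rats (HC/CFY, 175-200 g), no food or water for 18 h before and during the test. Single gavage dose (2.5-160 mg/kg; vehicle 1% carboxymethyl cellulose/0.1% Tween 80, 0.5 mL/100 g bw), then distilled water 2.5 mL/100 g bw po. Individual metabolic cages, 6 h urine. K+ by flame photometry, Cl- colorimetric, as mequiv/6 h/kg bw; unpaired Student t-test vs control.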
# Rattus norvegicus [3] = assay: Mean urinary output in rats when compound administered at 2.5 mg/kg po and vehicle dosed at 8.4 umol/kg; type: ADME, organism-based, Urine; parameters: dose 2.5 mg/kg, route oral; conditions: in vivo
# Method in brief: (§2)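 Water-loaded male Sprague-Dawley rats (HC/CFY, 175-200 g) fasted and without water for 18 h. Oral gavage of 2.5-160 mg/kg in 1% CMC with 0.1% Tween 80, then distilled water 2.5 mL/100 g po. Urine collected 6 h in metabolic cages, mean output in mL/6 h/kg bw. Unpaired Student t-test against vehicle; dose-response by linear regression.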
# Rattus norvegicus [4] = assay: Mean urinary output in rats when compound administered at 40 mg/kg po and vehicle dosed at 134.35 umol/kg; type: ADME, organism-based, Urine; parameters: dose 40 mg/kg, route oral; conditions: in vivo; method in brief: as §2
# Rattus norvegicus [5] = assay: Volume of urine 2 hr after the compound was administered 10 mg/kg po in rat; type: ADME, organism-based; parameters: dose 10 mg/kg, route oral; conditions: in vivo
# Method in brief: (§3)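 Onset/duration protocol: male Sprague-Dawley rats (HC/CFY, 175-200 g), food and water withdrawn for 18 h before and during the test. Single gavage dose in 1% carboxymethyl cellulose/0.1% Tween 80 (0.5 mL/100 g bw), then distilled water load (2.5 mL/100 g bw po). Two rats per metabolic cage, six pairs per group. Urine collected at 0-1, 1-2, 2-3, 3-4 and 4-6 h; Na+ by flame photometry. Vehicle controls; nonpaired Student t-test.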
# Rattus norvegicus [6] = assay: Dose required to produce an excretion of 2 mequiv of Na+/kg bw/6h vs control groups; type: functional
# Method in brief: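 Male Sprague-Dawley rats (HC/CFY, 175-200 g), fasted and water-deprived 18 h before and during the test. Compound dosed by gavage in 1% carboxymethyl cellulose/0.1% Tween 80, then water load 2.5 mL/100 g bw po. Urine collected 6 h in metabolic cages; Na+ by flame photometry. Effective doses vs vehicle controls derived by linear regression of dose-response data.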
# Rattus norvegicus [7] = assay: Volume of urine 3h after the compound was administered 10 mg/kg po in rat; type: ADME, organism-based; parameters: dose 10 mg/kg, route oral; conditions: in vivo; method in brief: as §3
# Rattus norvegicus [8] = assay: Urinary sodium 2 hr after the compound was administered 10 mg/kg po in rat; type: ADME, organism-based, Urine; parameters: dose 10 mg/kg, route oral; conditions: in vivo
# Method in brief: (§4)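 Onset and duration study in fasted, water-loaded male Sprague-Dawley rats housed two per metabolic cage, six pairs per group. Single oral dose given, then water 2.5 mL/100 g po. Urine volume and sodium (flame photometry) measured over 0-1, 1-2, 2-3, 3-4 and 4-6 h intervals. Mean values compared with vehicle by Student t-test.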
# Rattus norvegicus [9] = assay: Mean sodium excretion in rats when compound administered at 40 mg/kg po and vehicle dosed at 134.35 umol/kg; type: ADME, organism-based; parameters: dose 40 mg/kg, route oral; conditions: in vivo
# Method in brief: (§5)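 Male Sprague-Dawley rats (HC/CFY, 175-200 g) fasted and water-deprived 18 h before and during the test. Dosed by gavage at 2.5-160 mg/kg in 1% carboxymethyl cellulose/0.1% Tween 80, 0.5 mL/100 g bw. Immediately hydrated with water (2.5 mL/100 g bw, po). Urine collected 6 h in metabolic cages; Na+ and K+ by flame photometry; mean mequiv/6 h/kg bw; nonpaired Student t-test.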
# Rattus norvegicus [10] = assay: Mean potassium excretion in rats when compound administered at 10 mg/kg po and vehicle dosed at 33.59 umol/kg; type: ADME, organism-based; parameters: dose 10 mg/kg, route oral; conditions: in vivo; method in brief: as §1
# Rattus norvegicus [11] = assay: Mean potassium excretion in rats when compound administered at 2.5 mg/kg po and vehicle dosed at 8.4 umol/kg; type: ADME, organism-based; parameters: dose 2.5 mg/kg, route oral; conditions: in vivo; method in brief: as §1
# [12] = Acute toxicity in mice when given po; type: organism-based; conditions: mouse, in vivo, read-out: DL50 (the source's name)
# Method in brief: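 Male Swiss mice (SPF, HC/CFLP strain, 20–25 g), oral dosing; mortality followed over 15 days; LD50 derived by the Litchfield and Wilcoxon method.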
# Rattus norvegicus [13] = assay: Mean Chlorine excretion in rats when compound administered at 40 mg/kg po and vehicle dosed at 134.35 umol/kg; type: ADME, organism-based; parameters: dose 40 mg/kg, route oral; conditions: in vivo; method in brief: as §1
# Rattus norvegicus [14] = assay: Mean sodium excretion in rats when compound administered at 0 mg/kg po and vehicle dosed at 0 umol/kg; type: ADME, organism-based; parameters: dose 0 mg/kg, route oral; conditions: in vivo; method in brief: as §5
# Rattus norvegicus [15] = assay: Urinary sodium 4 hr after the compound was administered 10 mg/kg po in rat; type: ADME, organism-based, Urine; parameters: dose 10 mg/kg, route oral; conditions: in vivo; method in brief: as §4
# Rattus norvegicus [16] = assay: Mean potassium excretion in rats when compound administered at 40 mg/kg po and vehicle dosed at 134.35 umol/kg; type: ADME, organism-based; parameters: dose 40 mg/kg, route oral; conditions: in vivo; method in brief: as §1
# Rattus norvegicus [17] = assay: Mean sodium excretion in rats when compound administered at 5 mg/kg po and vehicle dosed at 16.79 umol/kg; type: ADME, organism-based; parameters: dose 5 mg/kg, route oral; conditions: in vivo; method in brief: as §5
# Rattus norvegicus [18] = assay: Mean urinary output in rats when compound administered at 20 mg/kg po and vehicle dosed at 67.18 umol/kg; type: ADME, organism-based, Urine; parameters: dose 20 mg/kg, route oral; conditions: in vivo; method in brief: as §2
# Rattus norvegicus [19] = assay: Urinary sodium 1 hr after the compound was administered 10 mg/kg po in rat; type: ADME, organism-based, Urine; parameters: dose 10 mg/kg, route oral; conditions: in vivo; method in brief: as §4
# Rattus norvegicus [20] = assay: Mean urinary output in rats when compound administered at 5 mg/kg po and vehicle dosed at 16.79 umol/kg; type: ADME, organism-based, Urine; parameters: dose 5 mg/kg, route oral; conditions: in vivo; method in brief: as §2
# Rattus norvegicus [21] = assay: Volume of urine 6 hr after the compound was administered 10 mg/kg po in rat; type: ADME, organism-based; parameters: dose 10 mg/kg, route oral; conditions: in vivo; method in brief: as §3
smiles,measurement,setting,value
NS(=O)(=O)c1cc2c(cc1Cl)NCNS2(=O)=O [HYDROCHLOROTHIAZIDE],Cl-,Rattus norvegicus [1],0.78 m equiv 6hr-1 kg-1 (body weight)-1
same,Cl-,Rattus norvegicus [2],4.88 m equiv 6hr-1 kg-1 (body weight)-1
same,V,Rattus norvegicus [3],32.5 ml 6hr-1 (kg of body weight)-1
same,V,Rattus norvegicus [4],44.48 ml 6hr-1 (kg of body weight)-1
same,Urine volume,Rattus norvegicus [5],4.97 mL
same,ED2,Rattus norvegicus [6],1.57 mg/kg
same,Urine volume,Rattus norvegicus [7],3.37 mL
same,Urinary Na+,Rattus norvegicus [8],0.39 m equiv
same,Na,Rattus norvegicus [9],2.78 m equiv 6hr-1 kg-1 (body weight)-1
same,K,Rattus norvegicus [10],1.14 m equiv 6hr-1 kg-1 (body weight)-1
same,K,Rattus norvegicus [11],1.26 m equiv 6hr-1 kg-1 (body weight)-1
same,LD50,[12],> 6000 mg/kg
same,Cl-,Rattus norvegicus [13],3.94 m equiv 6hr-1 kg-1 (body weight)-1
same,Na,Rattus norvegicus [14],0.32 m equiv 6hr-1 kg-1 (body weight)-1
same,Urinary Na+,Rattus norvegicus [15],0.16 m equiv
same,K,Rattus norvegicus [16],1.64 m equiv 6hr-1 kg-1 (body weight)-1
same,Na,Rattus norvegicus [17],3.03 m equiv 6hr-1 kg-1 (body weight)-1
same,V,Rattus norvegicus [18],42.94 ml 6hr-1 (kg of body weight)-1
same,Urinary Na+,Rattus norvegicus [19],0.19 m equiv
same,V,Rattus norvegicus [20],38.07 ml 6hr-1 (kg of body weight)-1
same,Urine volume,Rattus norvegicus [21],3.42 mL
